# Measured values pooled from the literature.
# Lines come from different studies, so protocols differ.
# Target: Interleukin-1 receptor-associated kinase 1 (IRAK1, Homo sapiens, UniProt P51617)
Compound,observed,action,method,tested at,endpoint,result
N#CC1(c2ccccn2)CCN(Cc2cc(C(=O)O)c(=O)n3ccccc23)CC1,cell-free assay,,competition with immobilised ligand,1 µM,remaining binding,77%
Nc1ncc(-c2nc(N3CCOCC3)nc(N3CCOCC3)n2)c(C(F)F)n1,binding,,competition with immobilised ligand,10 µM,remaining binding,50%
COc1ncccc1-c1cnn2ccc(N3CCN(C(=O)OC(C)C)CC3)nc12,binding,,competition with immobilised ligand,1 µM,remaining binding,80%
Cn1cncc1[C@](O)(COc1ccc(C#N)cc1-c1ccc(OC(F)(F)F)cc1)c1ccc(C#N)cc1,cell-free assay,,competition with immobilised ligand,1 µM,remaining binding,83%
C#Cc1n[nH]c2c(-c3cn(C(C)c4ccccn4)c(=O)[nH]c3=O)cc(F)cc12 (stereo not drawn),enzyme activity,inhibitor,,1 µM,inhibition,11.6%
Cn1cc(-c2cc(F)cc(N3CCn4c(cc5c4CCCC5)C3=O)c2CO)cc(Nc2ccc(N3CCN(C4COC4)CC3)cn2)c1=O,enzyme activity,inhibitor,,0.1 µM,inhibition,2%
O=c1[nH]c2ccccc2n1C1CCN(Cc2ccc(-c3[nH]c4cc5ncnc5cc4nc3-c3ccccc3)cc2)CC1,cell-free assay,,,0.5 µM,remaining signal,109%
COc1cc(Nc2ncc(F)c(Nc3ccc4c(n3)NC(=O)C(C)(C)O4)n2)cc(OC)c1OC,binding,,,10 µM,inhibition,100%
Cc1nn(C)cc1-c1nc2c(N3CCN(Cc4ccc(Cl)cc4)CC3)c(Cl)cnc2[nH]1,binding,,competition with immobilised ligand,1 µM,remaining binding,56%
CC(C)(C)c1cc(C=C(C#N)C#N)cc(Br)c1O,enzyme activity,inhibitor,,0.5 µM,remaining activity,105%
C#Cc1n[nH]c2c(-c3cn([C@@H](C)c4ccccc4)c(=O)[nH]c3=O)cc(F)cc12,enzyme activity,inhibitor,,0.1 µM,inhibition,-7%
Cn1cc(-c2cccc(N3CCc4c(sc5c4CC(C)(C)C5)C3=O)c2CO)cc(Nc2ccncn2)c1=O,enzyme activity,inhibitor,,1 µM,inhibition,-4%
